Rows were chosen to be rich in hits. Some 1.3% of all compounds tested hit in one or more screens of this group.
PfGluPho inh: PfG6PD (Plasmodium falciparum) enzyme inhibition | PfGluPho enzyme, NADPH resazurin-diaphorase fluorescence | inhibition, % at 20 µM | 0.78% of 350,000 active;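 active = inhibition reaching at least a set limit at 20 µM in the primary screen, cut at about 59% in these data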;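 note: 0% = DMSO wells with substrate and 100% = DMSO wells lacking glucose-6-phosphate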
G6PDH counter: counter-screen for G6PDH assay hits: L. mesenteroides G6PDH inhibition. Purified L. mesenteroides G6PDH, diaphorase/resazurin coupled fluorescence, 45 min. inhibition, % at 5 µM. 0.12% of 200,000 active. AID 1020; in the data active = inhibition above about 50%
Tb hexokinase: T. brucei hexokinase 1 inhibition; recombinant TbHK1, G6PDH-coupled NADH A340; inhibition, % at 10 µM; 0.11% of 220,000 active; AID 1430;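 active = inhibition of 50% or more in the single-dose primary screen; inactive = inhibition below 50%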
Diaph inh CS: inhibits diaphorase or chemically oxidizes, flagging diaphorase assay artifacts; 0.69% of 190,000 active; inhibition, % at 20 µM; diaphorase resazurin-to-resorufin fluorescence, NADH, 16 min; bacterial (C. kluyveri) enzyme, not human;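 active = primary screen inhibition at 20 µM above a set limit, cut at about 50% in these data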;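 note: plate controls were DMSO with full reaction for no effect and wells lacking NADH for full effect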
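Benchmarks: positive control wells lacking NADH, neutral wells with DMSO only. System: bacterial diaphorase enzyme (C. kluyveri). Input: 0.14 U/mL diaphorase, enzyme working solution. Detection: resorufin fluorescence, excitation 544 nm, emission 590 nm. Times: 16-min room-temperature incubation before reading.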
HKDC1 inh: inhibitors of human hexokinase HKDC1; recombinant HKDC1, G6PDH/diaphorase resazurin coupled fluorescence; AID 493160; inhibition, % at 20 µM; 0.16% of 340,000 active; Q2TB90;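 active = inhibition above about 35% when tested at 20 µM, limit read from the data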;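 note: plate controls were DMSO wells with enzyme for no effect and DMSO wells lacking enzyme for full effect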
Target sequence (Q2TB90 whole entry, looked up): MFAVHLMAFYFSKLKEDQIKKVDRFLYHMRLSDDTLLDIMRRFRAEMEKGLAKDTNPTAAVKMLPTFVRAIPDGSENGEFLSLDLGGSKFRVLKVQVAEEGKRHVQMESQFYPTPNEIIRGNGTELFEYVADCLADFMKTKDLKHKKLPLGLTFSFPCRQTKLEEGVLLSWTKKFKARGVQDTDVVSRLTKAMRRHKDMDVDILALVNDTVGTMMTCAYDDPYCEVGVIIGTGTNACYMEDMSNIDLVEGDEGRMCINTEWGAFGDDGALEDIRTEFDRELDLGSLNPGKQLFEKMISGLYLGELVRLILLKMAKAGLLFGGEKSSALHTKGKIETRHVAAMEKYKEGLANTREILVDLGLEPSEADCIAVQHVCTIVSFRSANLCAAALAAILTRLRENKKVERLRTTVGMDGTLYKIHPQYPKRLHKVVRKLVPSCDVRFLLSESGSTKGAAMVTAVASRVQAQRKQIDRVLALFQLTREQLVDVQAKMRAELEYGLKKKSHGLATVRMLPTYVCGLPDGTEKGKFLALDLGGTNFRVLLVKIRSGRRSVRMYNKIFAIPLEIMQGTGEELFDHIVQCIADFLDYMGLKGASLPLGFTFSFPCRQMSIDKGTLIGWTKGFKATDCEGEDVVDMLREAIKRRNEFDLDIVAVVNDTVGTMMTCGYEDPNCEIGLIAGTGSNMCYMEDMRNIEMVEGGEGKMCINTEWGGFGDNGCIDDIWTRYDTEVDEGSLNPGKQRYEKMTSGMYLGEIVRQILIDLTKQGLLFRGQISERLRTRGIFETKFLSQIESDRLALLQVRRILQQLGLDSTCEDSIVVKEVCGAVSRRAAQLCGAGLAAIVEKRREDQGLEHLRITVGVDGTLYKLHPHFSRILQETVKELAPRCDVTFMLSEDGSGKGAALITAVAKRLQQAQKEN
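Material: recombinant HKDC1 hexokinase; Amount: HKDC1 at 5 µg/mL; Medium: Tris pH 8.0 buffer with MgCl2, Tween-20, BSA, BME; Schedule: 90 min reaction incubation at room temperature, dark; Technique: coupled resazurin fluorescence, excitation 525 nm, emission 613 nm.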
HKDC1 act conf2: HKDC1 (human) activation, single-dose confirmed; shares compounds with HKDC1 inh; recombinant HKDC1, G6PDH/diaphorase resazurin fluorescence; hits give low values; inhibition, % at 20 µM; 14% of 740 active; AID 504708;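 active = inhibition at or below a set negative limit, negative inhibition meaning the enzyme was activated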
PfGluPho conf: confirmation of Plasmodium falciparum G6PD inhibitors; shares compounds with PfGluPho inh; recombinant PfGluPho, NADPH-diaphorase-resazurin fluorescence; inhibition, % at 20 µM; 34% of 2,400 active; AID 504753;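 active = inhibition of at least 50% at 20 µM in any single replicate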;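 note: 0% = DMSO with substrate and 100% = DMSO lacking glucose-6-phosphate substrate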
Diaphorase 10uM: counter-screen for P. falciparum G6PD inhibitors: diaphorase inhibitors, oxidizers. 39% of 820 active. shares compounds with PfGluPho inh. diaphorase-coupled resazurin reduction, fluorescence, NADPH 10 uM. inhibition, % at 20 µM;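 active = average inhibition reaching 50% or more with the compound at 20 µM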;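 note: resorufin red fluorescence formed as diaphorase reduces resazurin using NADPH; 0% = DMSO with enzyme and 100% = DMSO without enzyme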
Diaphorase 30uM: diaphorase inhibition or oxidation at 30 uM NADPH; shares compounds with PfGluPho inh; Diaphorase/resazurin coupled assay, resorufin fluorescence; inhibition, % at 20 µM; 29% of 820 active; AID 504863;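 active = inhibition averaging 50% or more, tested at 20 µM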;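 note: 0% = DMSO with enzyme and 100% = DMSO wells lacking diaphorase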
The depositor's hits bear a star.

Cc1[nH]c2ccccc2c1C1=CC(=O)C=CC1=O was read as PfGluPho inh 129*, HKDC1 inh 58*, HKDC1 act conf2 53, PfGluPho conf 114*, Diaphorase 10uM 93* and Diaphorase 30uM 53*.
N=C1/C(=C\c2ccc(-c3cc(Cl)cc(Cl)c3)o2)C(=O)N=C2SC=C(c3ccccc3)N12 was read as PfGluPho inh 7, G6PDH counter -12, Tb hexokinase 20, Diaph inh CS 19 and HKDC1 inh -1.
For COCCn1c(C(C)C)nc2sc3ccccc3c(=O)c2c1=O the results were PfGluPho inh -11, G6PDH counter 4, Tb hexokinase -11, Diaph inh CS 19 and HKDC1 inh -7.
Screening COC(=O)CCC(=O)OC1(C)C(=O)C2=CN(CC3CC3)C(c3ccc(OC)cc3)=CC2=C(Br)C1=O (centres undefined) returned PfGluPho inh 76*, Tb hexokinase -32, HKDC1 inh 37*, HKDC1 act conf2 -8 and PfGluPho conf 44.
Screening CN(C)C(=O)/C(C#N)=C\c1cc(Br)c(Sc2ccc(Cl)cc2)o1 returned PfGluPho inh 107*, G6PDH counter 0, Tb hexokinase -4, Diaph inh CS 13, HKDC1 inh 35*, HKDC1 act conf2 14 and PfGluPho conf -8.
For CC1(C)Cc2c(c(N3CCOCC3)nc3sc4c(NCC5CCCO5)nnnc4c23)CS1 (centres undefined) the results were PfGluPho inh 52, Tb hexokinase -17, HKDC1 inh 45* and HKDC1 act conf2 12.
Cc1nc2c(c(=O)c3ccccc3n2C)c(=O)n1-c1ccccc1 was read as PfGluPho inh 43, Tb hexokinase -56, HKDC1 inh 51* and HKDC1 act conf2 56.
`Cc1ccc(OCC(=O)N2CCN(C(=O)c3ccc([N+](=O)[O-])cc3)CC2)cc1` gave PfGluPho inh -14, G6PDH counter 0, Tb hexokinase 3 and HKDC1 inh -12.
Screening Cc1ccc(/C=N/n2cc(-c3ccccc3)[nH]c2=S)s1 returned PfGluPho inh 56, G6PDH counter 8, Tb hexokinase -5, Diaph inh CS 27 and HKDC1 inh -11.
For Cc1cccc(/C=C/C(=O)c2ccc([N+](=O)[O-])o2)c1 the results were PfGluPho inh 48, HKDC1 inh 50* and HKDC1 act conf2 12.
`Oc1ccc2ccccc2c1C=Nc1ccccc1Br` gave PfGluPho inh 24, HKDC1 inh 38* and HKDC1 act conf2 10.
Cc1ccc(-c2ccc(/C=C3\C(=O)ON=C3c3ccccc3)o2)c([N+](=O)[O-])c1 was read as PfGluPho inh 70*, G6PDH counter 7, Tb hexokinase 8, Diaph inh CS 27, HKDC1 inh 43*, HKDC1 act conf2 10 and PfGluPho conf 5.
For CCOc1cccc(C(=O)Nc2ccccc2OC(F)F)c1 the results were PfGluPho inh -2, G6PDH counter 14, Tb hexokinase 2, Diaph inh CS 12 and HKDC1 inh -2.
Screening COc1ccc(C(=O)c2coc3c2C(=O)C(=O)c2ccccc2-3)cc1 returned PfGluPho inh 111*, Tb hexokinase 4, HKDC1 inh 61*, HKDC1 act conf2 45, PfGluPho conf 104*, Diaphorase 10uM 97* and Diaphorase 30uM 92*.
Nn1cnnc1N/N=C/c1cc(Br)cc(Br)c1O was read as PfGluPho inh 38, G6PDH counter 32, Tb hexokinase 18, Diaph inh CS 50*, HKDC1 inh -52 and HKDC1 act conf2 -32*.
`O=C(COc1coc(CN2CCN(c3ccc(F)cc3)CC2)cc1=O)NC1CCCC1` gave PfGluPho inh -3 and HKDC1 inh -3.
For COc1cccc(NC(=O)CSc2ccc(-c3ccco3)nn2)c1 the results were PfGluPho inh 16 and HKDC1 inh 11.
`Cc1cc(C)c(NC(=O)Nc2ccc3c(c2)OCO3)c(C)c1` gave PfGluPho inh -16 and HKDC1 inh -2.
For CNC(=O)CSc1nc(-c2ccccc2)c(-c2ccccc2)[nH]1 the results were PfGluPho inh 6, G6PDH counter 4, Tb hexokinase -2, Diaph inh CS 0 and HKDC1 inh 3.
`Cc1n[nH]c(=O)c2c(NC(=O)CSc3nnc(C4CC4)n3C)oc(C)c12` gave PfGluPho inh 10, HKDC1 inh 40* and HKDC1 act conf2 -14.
COc1ccc(Cl)cc1NC(=S)NNC(=O)CC(C)C was read as PfGluPho inh 5, G6PDH counter 4, Tb hexokinase 1, Diaph inh CS -3 and HKDC1 inh -6.
COc1ccc2cc(CCNC(=O)c3ccc(S(=O)(=O)N4CCCC4)cc3)c(=O)[nH]c2c1 was read as PfGluPho inh 8, HKDC1 inh 33 and HKDC1 act conf2 60.
CCN1CCN(C(=O)c2cc3sccc3n2CC(=O)c2ccccc2)CC1 was read as PfGluPho inh -6, G6PDH counter 4, Tb hexokinase 4, Diaph inh CS 2 and HKDC1 inh -9.
Screening Oc1c(CNc2ccccc2)cc(COCc2ccccc2)c2cccnc12 returned PfGluPho inh -24 and HKDC1 inh -39.
`COC(=O)CCC(=O)OC1(C)C(=O)C2=CN(Cc3ccccc3)C(c3ccc(OC)cc3)=CC2=C(Br)C1=O` (centres undefined) gave PfGluPho inh 78*, HKDC1 inh 43*, HKDC1 act conf2 13 and PfGluPho conf 47.
For O=C(CNc1ccc2ccccc2c1)N/N=C/c1ccc([N+](=O)[O-])o1 the results were PfGluPho inh 24, G6PDH counter 18, Tb hexokinase 26, Diaph inh CS 22 and HKDC1 inh 11.
O=C1C(=O)c2c(ccc3ccccc23)-c2ccccc21 was read as PfGluPho inh 62*, HKDC1 inh 33, HKDC1 act conf2 -7 and PfGluPho conf 17.
`CCCOc1ccc(C(=O)Nc2nc(C)c(Cc3ccc4c(c3)OCO4)s2)cc1` gave PfGluPho inh -7, G6PDH counter -4, Tb hexokinase 9, Diaph inh CS 5 and HKDC1 inh -2.
For CC(NC1=CC(=O)c2cccnc2C1=O)C(O)c1ccccc1 (centres undefined) the results were PfGluPho inh 105*, HKDC1 inh 46*, HKDC1 act conf2 43, PfGluPho conf 74*, Diaphorase 10uM 47 and Diaphorase 30uM 43.
